Source: PubChem
Ecoli WT expand = E. coli BW25113 growth inhibition, expanded screen. OD600 absorbance. growth inhibition, % at 100 µM. 98,000 tested, 0.15% active. AID 710;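 active = growth inhibition above about 50% at one test dose, limit read from the data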;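 note: growth measured after 20 h incubation at 37 °C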
PostGolgi ctrl = yeast control strain growth, post-Golgi counter-screen; efflux-deficient yeast background strain, growth absorbance A615, 16 h; inhibition, % at 10 µM; 98,000 tested, 5% active; AID 738
Ecoli tolC = E. coli tolC mutant growth inhibition; E. coli BW25113 tolC mutant growth, OD615; growth inhibition, % at 10 µM (by protocol); 65,000 tested, 2.2% active; AID 573;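 active = growth inhibition at or above a cutoff equal to the mean over every tested compound plus 3 SD, cut at about 60% in these data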;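 note: growth measured after 20 h incubation at 37 °C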
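Test system: tolC-deleted E. coli BW25113; medium: LB with kanamycin 50 µg/mL; compound: single-point testing at 10 µM; incubation: 20 h compound exposure of bacteria at 37 °C; signal: OD at 615 nm; evaluation: growth inhibition in percent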
PLAP act = activators of human placental alkaline phosphatase; P05187; 96,000 tested, 1.2% active; AID 696; activation fold at 20 µM; purified PLAP enzyme, luminescent substrate read-out; stronger effect = higher value; in the data active = activation fold above about 2
Target sequence (P05187 whole entry, looked up): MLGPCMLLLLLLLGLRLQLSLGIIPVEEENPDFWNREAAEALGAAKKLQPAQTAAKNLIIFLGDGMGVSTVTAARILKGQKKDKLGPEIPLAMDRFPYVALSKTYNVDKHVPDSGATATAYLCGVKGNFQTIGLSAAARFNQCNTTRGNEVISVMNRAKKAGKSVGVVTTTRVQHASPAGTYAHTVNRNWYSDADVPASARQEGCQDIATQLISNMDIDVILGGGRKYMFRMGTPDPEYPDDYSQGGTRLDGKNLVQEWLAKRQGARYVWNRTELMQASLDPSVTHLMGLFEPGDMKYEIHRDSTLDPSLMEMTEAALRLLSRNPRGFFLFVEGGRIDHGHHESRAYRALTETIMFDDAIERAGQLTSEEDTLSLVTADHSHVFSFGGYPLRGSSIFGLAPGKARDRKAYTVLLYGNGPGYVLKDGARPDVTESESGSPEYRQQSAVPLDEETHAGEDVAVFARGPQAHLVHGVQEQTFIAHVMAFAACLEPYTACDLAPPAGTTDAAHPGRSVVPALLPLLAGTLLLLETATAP
PostGolgi yeast = growth inhibition of a yeast mutant, post-Golgi transport screen; 98,000 tested, 0.9% active; inhibition, % at 10 µM; post-Golgi transport phenotypic cell assay;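 note: yeast cells grown in 1536-well plates; yeast grown about 18 h at 30C before absorbance read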
Active calls of the source: *; . = not tested or not shown. A selection: hits, their analogues and other compounds. The true share with any hit is near 7.2%. Cut-off read from the data, not from the text of the source, unless noted: active = inhibition above about 30%; inactive = the rest.

SMILES	Ecoli WT expand	PostGolgi ctrl	Ecoli tolC	PLAP act	PostGolgi yeast
CN(C)S(=O)(=O)c1cccc(C(=O)Nc2cc(Cl)cc(Cl)c2)c1	-5.0	15.5	.	1.6	-1.9
Cc1c(C(=O)NCC2COc3ccccc3O2)oc2ccc(S(=O)(=O)N3CCOCC3)cc12 (centres undefined)	-14.0	1.6	33.1	1.5	-10.9
COc1ccccc1CNc1n[nH]c(NCc2ccccc2OC)n1	3.0	0.6	20.6	1.6	-0.6
CCc1ccc(NC(=O)Nc2cccs2)cc1	11.0	12.4	30.0	0.9	3.9
CC1=CCC(C(=O)O)(C(=O)N/N=C/c2cccs2)C(c2ccc(F)cc2)C1 (centres undefined)	-13.0	5.4	.	1.3	-5.3
Cc1ccccc1Cn1nc(C)c(NC(=O)c2noc3c2CCc2ccccc2-3)c1C	-17.0	38.4*	67.6*	1.4	24.7
C=CCn1cnc2c(c1=O)c1nc3ccccc3nc1n2/N=C/c1cc(OC)c(OC)c(OC)c1	4.0	2.1	77.2*	1.7	20.3
COc1ccc(Cl)cc1Nc1nc(C)cc(=O)[nH]1	5.0	16.8	2.8	0.9	8.4
Cc1cc(-c2ccccc2)c(C#N)c(N)n1	-4.0	2.5	15.5	1	13.8
COc1ccc(S(=O)(=O)N2CC3C4C=CC(C4)C3C2)cc1 (centres undefined)	2.0	46.8*	20.9	0.9	-5.7
CO/N=C(/CS(=O)(=O)Cc1ccccc1Cl)c1ccc(Cl)cc1Cl	-6.0	32.8*	.	0.9	-1.2
Clc1ccc(Cc2nc(-c3cccnc3)no2)cc1	-4.0	-8.5	.	1	-9.8
COCCCNC(=S)NC1CC2CCCC(C1)N2Cc1ccco1 (centres undefined)	2.0	14.3	.	1.3	14.8
O=C(Cn1c(=O)oc2ccccc21)N1CCN(c2ccccc2)CC1	-8.0	31.1*	-3.2	1.1	11.8
C=CCn1c(Cc2nc3ccccc3[nH]2)n[nH]c1=S	2.0	-10.1	-15.4	2*	-9.4
COCCN1C(=O)c2ccccc2C(C(=O)N2CCN(c3ccccc3)CC2)C1c1ccc(F)cc1 (centres undefined)	5.0	1.9	.	1.7	-16.0
Cc1ccccc1NC(=O)c1sc(Cl)nc1-c1ccccc1	10.0	39.2*	.	1	-9.9
O=C1CCCCC(=O)N(c2ccccc2)c2ccccc21	3.0	31.5*	-5.3	0.9	7.4
O=C(CSc1nc2ccccc2s1)NCCOc1ccc(Cl)cc1	-16.0	28.9	.	0.9	-9.5
CNC(=S)N1CCN(c2c(F)cc3c(=O)c(C(=O)O)cn(C4CC4)c3c2OC)CC1C (centres undefined)	100.0*	2.6	.	1	5.3
CC1(c2ccccc2)CC(C)(C)N2C(=O)C3(C(C#N)=C(N)Oc4cc(O)ccc43)c3cccc1c32 (centres undefined)	-2.0	19.8	.	1.7	-3.5
CS(=O)c1nc(-c2ccc(Br)cc2)cc(-c2ccccc2)c1C#N (centres undefined)	-9.0	77.1*	95.1*	0.8	-0.9
CN(C)S(=O)(=O)c1ccc(C(=O)OCn2nnc3ccccc3c2=O)cc1	3.0	28.4	.	1.3	58.0*
OC(c1ccc(Cl)cc1Cl)C(Cc1cccnc1)n1cncn1 (centres undefined)	3.0	11.3	-1.1	1.4	44.8*
C/C(O)=c1/ccc2cccc3nc(C)nc1c23	5.0	0.0	73.4*	1.1	-2.3
SMILES	Ecoli WT expand	PostGolgi ctrl	Ecoli tolC	PLAP act	PostGolgi yeast
NC(=O)C1CCN(C(=O)CSc2nc3c(c(-c4ccccc4)n2)CCCC3)CC1	-2.0	10.0	18.1	1.4	-2.0
COc1ccc(CS(=O)(=O)/C(Cl)=C(/Cl)C(=O)Nc2ccc(OC)nc2)cc1	4.0	65.1*	.	0.8	29.2
Cc1ccc(-c2nn3c(C)nnc3s2)cc1NC(=O)CSc1ccc(Cl)cc1	-7.0	-0.8	-4.2	.	16.6
CCCC(=O)Nc1ccc2c(c1)nc(CN1CCN(C(C)=O)CC1)n2C	-8.0	31.3*	.	1	4.2
O=C(CCN1C(=O)c2ccccc2C1=O)Nc1ccc(S(=O)(=O)N2CCOCC2)cc1	2.0	3.0	11.8	0.9	5.7
Cc1ccc2nc(NC(=O)CCNS(=O)(=O)c3cccs3)sc2c1	1.0	36.4*	11.4	1.4	14.5
O=C(CCN1CCc2ccccc2CC1)c1ccc2c(c1)OCCO2	8.0	13.8	5.7	1.4	-1.3
Cc1cc(N2CCC(C(=O)Nc3ccc(F)cc3)CC2)nc(-c2ccccc2)n1	5.0	3.8	89.4*	1.1	-4.2
CCOC(=O)c1c(C)nc2sc3c(c2c1-c1ccc(OC)cc1)NC(c1ccc(OC)cc1)NC3=O (centres undefined)	1.0	-6.7	.	1.4	17.4
CCc1nc2ccccc2c(=O)n1NC(=O)c1c(O)c2cccc3c2n(c1=O)CCC3	0.0	16.0	64.5*	1.4	2.9
CCc1ccc2c(CN3CCN(S(=O)(=O)c4ccc5c(c4)OCCO5)CC3)cc(=O)oc2c1	-7.0	32.9*	11.5	1.6	5.3
Cc1ccc2nc(SCc3ccc([N+](=O)[O-])cc3)[nH]c2c1	24.0	4.5	.	1.2	-0.3
O=C(Nc1nc(-c2cccs2)cs1)c1ccc(Cl)s1	-18.0	20.8	95.8*	.	31.5*
Cc1nonc1NC(=O)c1ccc(Cl)c(S(=O)(=O)N2CCCCC2)c1	7.0	-2.9	24.4	1.1	-2.5
N#CCSc1nnc(COc2cccc3ccccc23)n1-c1ccccc1	-11.0	31.3*	48.4	1.5	-8.1
O=C(CCN1C(=O)c2ccccc2C1=O)N1CCC(c2ccccc2)C1 (centres undefined)	8.0	31.9*	7.6	0.9	-22.6
CS(=O)(=O)N1CCN(C(=O)c2cccnc2)CC1	6.0	35.2*	-6.6	0.9	0.5
COc1ccc(C2NC(=O)NC(c3ccccc3)=C2c2nc3ccccc3s2)cc1 (centres undefined)	-22.0	14.8	.	1	-2.7
S=C1SCN(Cc2ccccn2)CN1Cc1ccco1	71.0*	8.1	21.1	1	-0.8
COc1ccc(-c2nc(-n3c(C)c(C(C)=O)c(C(C)=O)c3C)sc2C)cc1	0.0	23.6	.	1.2	-2.4
O=C(Nc1nnc(-c2ccccc2)o1)c1nc2ccccc2s1	.	.	73.4*	.	.
CC[C@@H](C)[C@H](NC(=O)OC(C)(C)C)c1nnc(S(=O)(=O)Cc2cc(C)ccc2C)o1	13.0	41.4*	1.9	1.1	4.7
COc1cc(/C=N/c2oc(-c3ccccc3)cc2C#N)ccc1O	5.0	18.9	.	1.1	14.7
c1ccc(-c2csc(-n3cnnn3)n2)cc1	2.0	2.5	-1.3	0.8	8.0
O=C(NCN1C(=O)C2C3C=CC(C3)C2C1=O)OC1CCCCC1 (centres undefined)	6.0	-3.9	-6.7	1	-0.2
SMILES	Ecoli WT expand	PostGolgi ctrl	Ecoli tolC	PLAP act	PostGolgi yeast
CN(Cc1ccccc1)C(=O)CSc1nc2ccccc2c(=O)n1Cc1ccco1	-30.0	55.9*	67.2*	1.8	7.2
O=C(/C=C/c1cccs1)Nc1nc(-c2ccccc2)cs1	-11.0	33.0*	.	0.8	-2.7
O=C(CCc1ccccc1)Nc1nc2n(n1)C(c1ccccc1)CC(=O)N2 (centres undefined)	-1.0	-5.8	-10.0	1.5	-5.2
O=C1c2ccccc2C(O)N1Cc1ccco1 (centres undefined)	20.0	1.5	-1.0	1	-4.7
COc1ccc(S(=O)(=O)N(CCc2ccccc2)CC(=O)NC(C)C)cc1	-1.0	2.7	.	1.1	-0.2
CCN1c2ccccc2-c2nc3ccccc3n2C1c1ccccn1 (centres undefined)	-3.0	40.2*	32.7	1.1	-8.8
